CCR6 antag = antagonists of human CCR6 receptor. hit rate 0.49% among 340,000. P51684. CHO-K1 CCR6 PathHunter beta-arrestin, luminescence, CCL20-stimulated. AID 493098. inhibition, % at 20 µM;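 active = compounds whose inhibition of the agonist-driven luminescence signal at 20 µM reaches about 50%, limit read from the data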;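 also: cells stimulated with CCL20 at 14 nM final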
Target sequence (P51684 whole entry, looked up): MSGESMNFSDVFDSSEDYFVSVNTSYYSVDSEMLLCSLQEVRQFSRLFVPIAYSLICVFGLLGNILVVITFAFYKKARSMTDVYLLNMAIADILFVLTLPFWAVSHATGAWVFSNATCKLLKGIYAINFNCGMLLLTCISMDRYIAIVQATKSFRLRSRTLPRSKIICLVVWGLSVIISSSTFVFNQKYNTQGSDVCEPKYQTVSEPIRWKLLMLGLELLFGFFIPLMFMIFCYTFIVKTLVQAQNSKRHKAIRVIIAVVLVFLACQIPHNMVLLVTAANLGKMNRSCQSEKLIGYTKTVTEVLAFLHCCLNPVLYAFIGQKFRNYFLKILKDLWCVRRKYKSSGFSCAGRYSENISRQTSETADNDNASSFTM
CXCR6 block = blocks human CXCR6 beta-arrestin recruitment; CHO-K1 PathHunter CXCR6 beta-arrestin, luminescence; hit rate 0.36% among 360,000; AID 602244; O00574; inhibition, % at 20 µM; in the data active = inhibition above about 34%, passing the limit was not always enough;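 also: antagonist mode with CXCL16 agonist at 10 nM final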
EBI2 block = antagonists of human EBI2 receptor; P32249; inhibition, % at 5 µM; EBI2 beta-arrestin recruitment, luminescence, 7a,25-OHC stimulated; hit rate 0.81% among 360,000; in the data active = inhibition above about 38%;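 also: enzyme fragment complementation signal reports receptor beta-arrestin coupling in cells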
APJ antag = antagonists of human APJ apelin receptor; P35414; CHO-K1 APJ beta-arrestin complementation, luminescence; inhibition, % at 20 µM; hit rate 0.32% among 330,000; AID 2521;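 active = inhibition above about 40% at 20 µM, limit read from the data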;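 also: cells challenged with 10 nM apelin-13 agonist together with compound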
APJ agonist = agonists of human APJ apelin receptor | CHO-K1 APJ PathHunter beta-arrestin, luminescence; 0% DMSO wells, 100% apelin | activation, % at 20 µM | hit rate 0.11% among 330,000;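 active = activation more than six SD over the plate average, tested at 20 µM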
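Material: engineered CHO-K1 APJ arrestin reporter cells; amount: 1000 CHO-K1 reporter cells seeded per well; incubation: compound stimulation 90 min at 25 °C, detection 60 min; signal: luminescent beta-gal fragment complementation, chemiluminescent substrate; read-out basis: APJ agonist activity; controls: DMSO-only wells as negative, 10 nM Apelin-13 as positive control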
APJ antag conf = confirmation of human APJ apelin receptor antagonists | shares compounds with APJ antag | APJ beta-arrestin recruitment, luminescence, antagonist mode | hit rate 66% among 950 | inhibition, % at 20 µM | AID 2766; in the data active = inhibition above about 50%
Of the large screens only hits and unclear results are named; the others gave an inactive call (follow-up assays come after a bar, where shown). An excerpt weighted towards active compounds, which were near 1.5% of everything screened.

CC1(C(=O)Nc2ccc3c(c2)OCO3)CCN1C(=O)c1ccco1 (stereo unspecified)	none (no result: CCR6 antag, APJ antag, APJ agonist)
COc1cc(/C=C2\SC(c3ccc(C)cc3)=NC2=O)ccc1O	CCR6 antag 75.0, CXCR6 block 57.2, APJ antag 57.6 | APJ antag conf 102.4
CCOC(=O)c1ccc(S(=O)(=O)NNC(=O)c2cccc(N(C)C)c2)cc1	APJ antag 50.1 | APJ antag conf inactive
O=C(NNc1ccc(O)cc1)c1ccc(Br)cc1	CCR6 antag 101.3, CXCR6 block 70.2, EBI2 block 59.1, APJ antag 86.0 | APJ antag conf 139.5
Cc1ccc(CNC(=O)Cn2nnc(C(=O)Nc3cccc(C)c3C)c2N)cc1	none
N#Cc1ccc(-c2nc3ccc(Cl)cn3c2Cc2ccccc2)cc1	none (no result: CCR6 antag, APJ antag, APJ agonist)
Cn1cccc1/C=C(/C#N)C(N)=S	APJ antag 41.1 | APJ antag conf 57.6
COc1cc(/C=C2\SC(=S)N(NC(=O)c3ccc(O)cc3)C2=O)ccc1O	CCR6 antag 58.6, CXCR6 block 42.3, APJ antag 55.9 | APJ antag conf 91.5
CCOCCOC(=O)C1=C(C)NC2=C(C(=O)CC(c3cccs3)C2)C1c1ccsc1 (stereo unspecified)	APJ antag 44.9 | APJ antag conf 56.8
N#C/C(=C\c1cccc([N+](=O)[O-])c1)C(=O)NCc1cccnc1	none
O=C(NN1C(=O)/C(=C/c2ccc(O)c(O)c2)SC1=S)c1ccccc1	CCR6 antag 64.4, CXCR6 block 51.5, APJ antag 48.0 | APJ antag conf 106.0
Cc1ccc(NC(=O)Cn2c(=O)c3cccn3c3ccccc32)cc1	none
CCN1CCN(c2ccc(S(=O)(=O)N3CCOCC3)cc2NC(=O)COc2ccc(F)cc2Cl)CC1	none
O=C1N=C(N2CCCC2)S/C1=C\c1ccccc1	none
Cc1ccc(NC(=O)CN2C(=O)N/C(=C/c3ccc(C)o3)C2=O)cc1	APJ antag 42.5 | APJ antag conf inactive
C=CCn1c(=O)/c(=C2/Sc3cc(OC)ccc3N2C)s/c1=C1\C(=O)N(CC)C(=S)N1C	APJ antag 49.8 (no result: CCR6 antag, CXCR6 block, EBI2 block) | APJ antag conf 75.8
COc1cc(/C=C2\SC(=S)N(NC(=O)c3cccnc3)C2=O)ccc1O	APJ antag 42.1 | APJ antag conf 95.3
O=C(N/N=C/c1cc(Br)cc([N+](=O)[O-])c1O)c1ccc(NC(=O)c2ccc(F)cc2)cc1	CCR6 antag 69.4, APJ antag 49.3 | APJ antag conf 86.0
COc1ccc(NS(=O)(=O)c2cc([N+](=O)[O-])ccc2N/N=C\c2c(C)[nH]c3ccccc23)cc1	APJ antag 74.9 | APJ antag conf 99.4
CN(CCOc1ccccc1)C(=O)CNC(=O)c1ccc(C(C)(C)C)cc1	none
CN1C(=O)/C(=C\c2cc(N=Nc3ccccc3)ccc2O)SC1=S	CCR6 antag 54.6, CXCR6 block 51.6, APJ antag 67.6 | APJ antag conf 109.5
O=C(NCCOC(=O)c1cccs1)c1cccnc1	APJ antag 64.5 | APJ antag conf inactive
CC(=O)Nc1ccc(S(=O)(=O)Oc2ccc3c(c2)C(C)=CC(C)(C)N3)cc1	none (no result: CCR6 antag, CXCR6 block, EBI2 block)
O=C1NC(Cc2ccccc2)C(=O)N1CC(=O)N1CCCc2ccccc21 (stereo unspecified)	none
CC1Nc2ncnc(N3CCN(c4ccccn4)CC3)c2N(Cc2ccccc2)C1=O (stereo unspecified)	CCR6 antag 79.0, CXCR6 block 68.5, EBI2 block 44.6, APJ antag 64.6 | APJ antag conf 109.9
Cc1ccc2c(c1)nnn2C1CCN(CC(=O)NCCc2nc3ccccc3[nH]2)CC1	CCR6 antag 56.6, APJ antag 41.1 | APJ antag conf 60.2
CS(=O)(=O)c1ccc(-c2cc(Br)sc2-c2ccc(F)cc2)cc1	none (no result: CCR6 antag, CXCR6 block, EBI2 block)
O=C1ON=C(c2ccccc2)/C1=C/c1ccc(O)c(O)c1	APJ antag 41.7 | APJ antag conf 68.1
CCn1c(-c2ccccc2Cl)nn(CC(=O)Nc2cc(Cl)ccc2Cl)c1=S	none
O=C(Nc1ccccc1)Nc1nc(-c2ccccc2)cs1	none
CSCc1c(C(=O)OCC(=O)c2ccc[nH]2)oc2ccccc12	none
Cc1cc(=O)[nH]c(N=N/C(=N/Nc2ccc(O)cc2)c2ccccc2)n1	CCR6 antag 55.6, APJ antag 59.3 | APJ antag conf 89.2
CCOC(=O)C1CCCN(C2=NC(=O)/C(=C/c3ccc(O)c(OCC)c3)S2)C1 (stereo unspecified)	none
CC1CC(=O)Nc2ccccc2N1S(=O)(=O)c1ccccc1 (stereo unspecified)	APJ antag 59.5 | APJ antag conf inactive
O=[N+]([O-])c1c(Nc2ccccc2O)ccc2nonc12	none
CCOc1ccc(NC(=O)c2ccc(OC)cc2)cc1	none
Cc1cc(C)n(CCc2nc(-c3ccco3)cs2)n1	APJ antag 56.0 | APJ antag conf inactive
O=C(CN1c2ccccc2Sc2ccccc21)NNC(=S)Nc1ccc(Cl)cc1	APJ antag 51.3 | APJ antag conf 70.0
CC(=O)Nc1ccc(NCc2cccs2)cc1	APJ antag 104.4 | APJ antag conf inactive
COc1ccccc1NS(=O)(=O)c1cc([N+](=O)[O-])ccc1N/N=C/c1c[nH]c2ccccc12	CCR6 antag 50.0, EBI2 block 54.3, APJ antag 56.1 | APJ antag conf 90.7
N=C1/C(=C/c2ccc(-c3cccc(C(=O)O)c3)o2)C(=O)N=C2SC=C(c3ccccc3)N12	CCR6 antag 56.6, APJ antag 40.1 | APJ antag conf 53.0
CCOC(=O)N(O)c1ccc(C=Cc2ccccc2)cc1	none (no result: APJ antag, APJ agonist)
COC(=O)C(CC(C)C)NC(=O)C(Cc1ccccc1)NC(=O)C1CCCN1C(=O)OC(C)(C)C (stereo unspecified)	CCR6 antag 52.1, APJ antag 48.5 | APJ antag conf inactive
O=C(NN1C(=O)/C(=C\c2ccc(O)c([N+](=O)[O-])c2)SC1=S)c1ccccc1Cl	CCR6 antag 60.1, APJ antag 55.0 | APJ antag conf 101.9
N#Cc1cnn2c3c(cnc12)C(=O)N1CCc2ccccc2C1C3 (stereo unspecified)	APJ antag 47.6 | APJ antag conf inactive
CCC(=O)N1CCc2cc(S(=O)(=O)N3CCN(c4ccccc4Cl)CC3)ccc21	none
Cc1cc(C)nc(NNS(=O)(=O)c2c(F)cc(F)cc2Br)n1	APJ antag 67.1 | APJ antag conf 114.1
CCC(=O)c1ccc(OC(=O)N2CCOCC2)cc1	none
COc1cc(/C=C/C(=O)NC(=O)c2ccccc2O)ccc1O	none
O=C(NNC1=Nc2cccc3cccc1c23)c1ccc(Br)cc1	none (no result: APJ antag, APJ agonist)
CC(NCc1ccc(F)cc1)C(=O)Nc1cc(S(=O)(=O)N2CCCCC2)ccc1Cl (stereo unspecified)	none
O=C(NCCc1ccccc1)c1ccc(CS(=O)Cc2cccc(Cl)c2)o1 (stereo unspecified)	none
COc1cc([N+](=O)[O-])cc(/C=C2/SC(=S)N(Cc3ccccc3)C2=O)c1O	none (no result: APJ antag, APJ agonist)
